In ChEMBL document CHEMBL1141413, “Cinnamacrins A-C, cinnafragrin D, and cytostatic metabolites with alpha-glucosidase inhibitory activity from Cinnamosma macrocarpa” (J Nat Prod, 2007):
Values after ≈ are worked out from the molar mass of the structure shown. Active and inactive are the calls of the source. The rule behind the calls is not given here.

Legend:
[1] = molecular target: Maltase-glucoamylase (Homo sapiens) (UniProt O43451); assay: Inhibition of alpha-glucosidase in 1.20 mg/200 uL
[2] = Cytotoxicity against E6SM cells; assay type: cell-based; conditions: human, read-out: MIC
Outline: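 Microscopic scoring of E6SM cell cultures; minimal cytotoxic concentration is the concentration causing a detectable alteration of normal cell morphology.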

[3] = tested on: Vesicular stomatitis virus; assay: Antiviral activity against VSV; assay type: functional
Outline: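 Tested in both E6SM and HeLa cell cultures; the minimum inhibitory concentration is the level that reduces virus-induced cytopathogenicity by 50%.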

Human alphaherpesvirus 2 = assay: Antiviral activity against HSV2 G; assay type: functional; conditions: Human alphaherpesvirus 2, G
Outline: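 Virus-induced cytopathogenicity in E6SM cell cultures; value is the concentration needed to reduce cytopathogenicity by 50%.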

Human alphaherpesvirus 1 [4] = assay: Antiviral activity against HSV1 TK KOS ACVr; assay type: functional; conditions: Human alphaherpesvirus 1, TK KOS ACVr
Outline: (§1)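 Antiviral test in E6SM cell cultures; the minimum inhibitory concentration is the level that reduces virus-induced cytopathogenicity by 50%.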

Human alphaherpesvirus 1 [5] = assay: Antiviral activity against HSV1 KOS; assay type: functional; conditions: Human alphaherpesvirus 1, KOS; outline: as §1
Vaccinia virus = assay: Antiviral activity against vaccinia virus; assay type: functional; conditions: Orthopoxvirus vaccinia; outline: as §1
[6] = Cytotoxicity against HeLa cells; assay type: cell-based; conditions: human, read-out: MIC
Outline: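 HeLa cell cultures examined by microscopy; the minimal cytotoxic concentration is the level that causes a microscopically detectable alteration of normal cell morphology.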

Coxsackievirus B4 = assay: Antiviral activity against CV B4; assay type: functional; conditions: Enterovirus B
Outline: (§2)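 Antiviral test in HeLa cell cultures; the minimum inhibitory concentration is the level that reduces virus-induced cytopathogenicity by 50%.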

[7] = tested on: Respiratory syncytial virus; assay: Antiviral activity against RSV; assay type: functional; conditions: human respiratory syncytial virus; outline: as §2
CCRF-CEM = assay: Cytostatic activity against human CEM/0 cells; assay type: functional, cell-based
Outline: (§3)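 Tumour cell proliferation assay; IC50 is the compound concentration that inhibits cell proliferation by 50%.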

[8] = Cytostatic activity against mouse L1210/0 cells; assay type: functional, cell-based; outline: as §3
MOLT-4 = assay: Cytostatic activity against human Molt4/C8 cells; assay type: functional, cell-based; outline: as §3

Chain of Maltase-glucoamylase (Homo sapiens) (O43451 whole entry, looked up): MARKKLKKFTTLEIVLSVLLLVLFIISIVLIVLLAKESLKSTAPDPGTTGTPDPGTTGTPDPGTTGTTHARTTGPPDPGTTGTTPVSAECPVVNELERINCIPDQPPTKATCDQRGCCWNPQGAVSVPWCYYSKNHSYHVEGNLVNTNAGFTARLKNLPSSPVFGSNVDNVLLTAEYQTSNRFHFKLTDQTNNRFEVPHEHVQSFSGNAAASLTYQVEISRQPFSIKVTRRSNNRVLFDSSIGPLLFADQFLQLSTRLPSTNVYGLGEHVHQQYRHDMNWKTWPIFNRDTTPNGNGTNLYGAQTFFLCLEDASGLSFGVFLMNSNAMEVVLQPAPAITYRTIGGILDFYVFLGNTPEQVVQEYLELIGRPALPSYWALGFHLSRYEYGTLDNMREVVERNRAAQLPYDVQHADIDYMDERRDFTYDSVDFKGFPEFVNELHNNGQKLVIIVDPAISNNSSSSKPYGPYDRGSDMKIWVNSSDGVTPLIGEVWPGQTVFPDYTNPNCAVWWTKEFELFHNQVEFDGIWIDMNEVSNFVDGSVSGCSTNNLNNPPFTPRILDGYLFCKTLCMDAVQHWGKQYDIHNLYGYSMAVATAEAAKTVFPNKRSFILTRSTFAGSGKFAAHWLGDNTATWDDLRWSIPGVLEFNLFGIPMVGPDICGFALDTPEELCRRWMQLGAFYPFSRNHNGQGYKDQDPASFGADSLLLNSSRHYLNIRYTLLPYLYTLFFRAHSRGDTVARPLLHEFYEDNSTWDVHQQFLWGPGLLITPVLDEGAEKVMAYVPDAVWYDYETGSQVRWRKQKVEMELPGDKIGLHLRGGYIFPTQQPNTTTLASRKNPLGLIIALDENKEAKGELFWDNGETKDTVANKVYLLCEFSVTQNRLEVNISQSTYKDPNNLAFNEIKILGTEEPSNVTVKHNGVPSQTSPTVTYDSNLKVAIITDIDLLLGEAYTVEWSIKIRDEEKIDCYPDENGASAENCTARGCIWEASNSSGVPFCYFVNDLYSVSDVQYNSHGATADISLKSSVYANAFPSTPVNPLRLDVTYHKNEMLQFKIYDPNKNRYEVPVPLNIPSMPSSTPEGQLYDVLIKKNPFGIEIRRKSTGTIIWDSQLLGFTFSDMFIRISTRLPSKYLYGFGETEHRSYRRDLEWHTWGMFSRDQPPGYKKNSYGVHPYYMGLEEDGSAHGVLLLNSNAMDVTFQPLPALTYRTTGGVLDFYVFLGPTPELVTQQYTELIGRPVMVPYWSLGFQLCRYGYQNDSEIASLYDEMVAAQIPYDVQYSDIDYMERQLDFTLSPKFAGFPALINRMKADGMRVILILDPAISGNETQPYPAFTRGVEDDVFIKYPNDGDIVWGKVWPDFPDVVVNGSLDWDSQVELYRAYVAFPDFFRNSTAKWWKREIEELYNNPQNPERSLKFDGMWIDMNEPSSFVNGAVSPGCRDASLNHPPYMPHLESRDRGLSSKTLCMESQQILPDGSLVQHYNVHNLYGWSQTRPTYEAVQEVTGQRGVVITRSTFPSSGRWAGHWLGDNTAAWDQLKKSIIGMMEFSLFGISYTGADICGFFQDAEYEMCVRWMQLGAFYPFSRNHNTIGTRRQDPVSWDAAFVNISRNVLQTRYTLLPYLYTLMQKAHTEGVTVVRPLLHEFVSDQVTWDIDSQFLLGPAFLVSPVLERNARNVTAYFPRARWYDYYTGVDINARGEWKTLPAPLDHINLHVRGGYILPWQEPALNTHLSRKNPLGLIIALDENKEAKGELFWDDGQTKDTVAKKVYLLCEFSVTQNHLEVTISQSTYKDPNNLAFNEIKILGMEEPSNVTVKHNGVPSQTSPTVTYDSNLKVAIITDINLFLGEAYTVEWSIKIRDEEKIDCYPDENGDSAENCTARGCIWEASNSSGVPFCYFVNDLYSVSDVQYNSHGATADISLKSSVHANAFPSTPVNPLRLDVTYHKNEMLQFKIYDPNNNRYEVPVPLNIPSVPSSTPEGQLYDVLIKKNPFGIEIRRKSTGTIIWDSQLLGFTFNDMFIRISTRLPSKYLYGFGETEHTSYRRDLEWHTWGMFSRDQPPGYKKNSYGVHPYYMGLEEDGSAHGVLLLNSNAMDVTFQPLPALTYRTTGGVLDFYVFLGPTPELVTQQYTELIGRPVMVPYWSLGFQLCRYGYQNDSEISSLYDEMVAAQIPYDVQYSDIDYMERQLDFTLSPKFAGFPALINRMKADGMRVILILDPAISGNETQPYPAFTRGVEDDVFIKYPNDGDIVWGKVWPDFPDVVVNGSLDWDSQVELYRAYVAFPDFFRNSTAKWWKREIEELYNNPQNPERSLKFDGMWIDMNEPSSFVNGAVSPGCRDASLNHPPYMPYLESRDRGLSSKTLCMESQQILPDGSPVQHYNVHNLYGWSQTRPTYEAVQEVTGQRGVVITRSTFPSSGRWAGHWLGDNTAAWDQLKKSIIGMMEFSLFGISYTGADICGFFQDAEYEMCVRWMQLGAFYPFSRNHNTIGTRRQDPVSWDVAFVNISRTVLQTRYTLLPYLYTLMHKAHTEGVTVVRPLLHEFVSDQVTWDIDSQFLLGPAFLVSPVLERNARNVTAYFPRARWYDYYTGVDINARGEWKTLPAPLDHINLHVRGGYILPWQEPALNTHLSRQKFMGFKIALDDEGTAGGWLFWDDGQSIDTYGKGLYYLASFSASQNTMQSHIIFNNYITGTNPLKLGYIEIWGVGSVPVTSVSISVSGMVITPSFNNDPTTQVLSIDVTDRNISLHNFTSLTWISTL

With `CC(=O)O[C@@H]1C=C2C3OC4OC5OC(O[C@@]24[C@@]2(C)CCCC(C)(C)[C@H]12)C1=C[C@@H](OC(C)=O)[C@H]2C(C)(C)CCC[C@]2(C)[C@]15O3` the Activity [1] was “inactive”.
With `CC(C)=CCC/C(C)=C/CC/C(C)=C/CC[C@]1(C)CCc2cc(O)cc(C)c2O1` the Activity [1] was “inactive”.
In the case of `Nc1nc2c(ncn2COCCO)c(=O)[nH]1` [ACYCLOVIR], the MCC [2] is reported as > 500000 nM, the MIC [3] is reported as > 500 µM and the MIC (Human alphaherpesvirus 2) is reported as 0.48 µM (≈ 0.108 µg/mL). For the same compound, the MIC (Human alphaherpesvirus 1 [4]) was 60 µM (≈ 13.5 µg/mL), the MIC (Human alphaherpesvirus 1 [5]) was 0.48 µM (≈ 0.108 µg/mL) and the MIC (Vaccinia virus) was > 500 µM.
For `NC(=O)c1ncn([C@@H]2O[C@H](CO)[C@@H](O)[C@H]2O)n1` [RIBAVIRIN], the MCC [6] was > 500 µM, the MIC [3] was 300 µM (≈ 73.3 µg/mL) and the MIC (Coxsackievirus B4) was > 500 µM. It also gave an MIC [7] of 60 µM (≈ 14.7 µg/mL).
For `CC1=C(C(=O)O)C(=O)C2=C3[C@@](C)(CCC[C@]13C)CO2`, the Activity [1] was “inactive”.
In the case of `CC(=O)O[C@@H]1[C@H]([C@@H]2C3=C(C(=O)OC3)[C@@]3(C)CCCC(C)(C)[C@@H]3[C@@H]2OC(C)=O)C2=C(C(=O)OC2)[C@@]2(C)CCCC(C)(C)[C@H]12`, the Activity [1] is reported as “inactive”.
For `CC(=O)O[C@@H]1[C@@H](O[C@H]2O[C@@H]3O[C@H](C4=C[C@@H](OC(C)=O)[C@H]5C(C)(C)CCC[C@]5(C)[C@@]4(O)C=O)O[C@@]34C2=C[C@@H](OC(C)=O)[C@H]2C(C)(C)CCC[C@@]24C)C2=C(C(=O)OC2)[C@@]2(C)CCCC(C)(C)[C@H]12`, the Activity [1] was “inactive”.
In the case of `CC(=O)O[C@@H]1C=C([C@@H]2O[C@@H]3O[C@H](O)C4=C[C@@H](OC(C)=O)[C@H]5C(C)(C)CCC[C@]5(C)[C@]43O2)[C@](O)(C=O)[C@@]2(C)CCCC(C)(C)[C@H]12`, the Activity [1] is reported as “inactive”.
With `CC(=O)O[C@@H]1C=C(C2O[C@@H]3OC(O)C4=C[C@@H](OC(C)=O)[C@H]5C(C)(C)CCC[C@]5(C)[C@]43O2)[C@](O)(C=O)[C@@]2(C)CCCC(C)(C)[C@H]12` (stereo partly drawn) [CAPSICODENDRIN] the MCC [6] was 5.16 µM, the MCC [2] was ≥ 1030 nM and the MIC [3] was > 1.03 µM. For the same compound, the MIC (Human alphaherpesvirus 2) was > 1.03 µM, the IC50 (CCRF-CEM) was 860 nM and the MIC (Coxsackievirus B4) was > 1.03 µM. For the same compound, the inhibition [1] was 89.4%, the MIC (Human alphaherpesvirus 1 [4]) was > 1.03 µM and the IC50 [8] was 1210 nM. The MIC (Human alphaherpesvirus 1 [5]) was > 1.03 µM, the MIC [7] was > 1.03 µM and the MIC (Vaccinia virus) was > 1.03 µM. It also gave an IC50 (MOLT-4) of 940 nM.
With `CC(=O)OC1=CC2=C(COC2=O)[C@@]2(C)CCCC(C)(C)[C@H]12` the Activity [1] was “inactive”.
In the case of `CC1(C)CCC[C@]2(C)C3=C(C=C[C@@H]12)C(=O)OC3`, the Activity [1] is reported as “inactive”.
In the case of `COC1O[C@H]2O[C@H](C3=C[C@@H](OC(C)=O)[C@H]4C(C)(C)CCC[C@]4(C)[C@@]3(O)C=O)O[C@@]23C1=C[C@@H](OC(C)=O)[C@H]1C(C)(C)CCC[C@@]13C` (stereo partly drawn), the inhibition [1] is reported as 26.5%.
In the case of `CC1(C)CCC[C@]2(C)[C@H]3COC(=O)C3=CC[C@@H]12`, the Activity [1] is reported as “inactive”.
In the case of `CC1(C)CCC[C@]2(C)[C@H](C=O)C(C=O)=CC[C@@H]12`, the Activity [1] is reported as “inactive”.
In the case of `CC(=O)O[C@@H]1C=C(C=O)[C@](O)(C=O)[C@@]2(C)CCCC(C)(C)[C@H]12` [CINNAMODIAL], the MCC [6] is reported as 10.3 µM, the MCC [2] is reported as ≥ 2060 nM and the MIC [3] is reported as > 2.06 µM. For the same compound, the MIC (Human alphaherpesvirus 2) was > 2.06 µM, the IC50 (CCRF-CEM) was 1610 nM and the MIC (Coxsackievirus B4) was > 2.06 µM. For the same compound, the inhibition [1] was 78.2%, the MIC (Human alphaherpesvirus 1 [4]) was > 2.06 µM and the IC50 [8] was 580 nM. The MIC (Human alphaherpesvirus 1 [5]) was > 2.06 µM, the MIC [7] was > 2.06 µM and the MIC (Vaccinia virus) was > 2.06 µM. It also gave an IC50 (MOLT-4) of 1510 nM.
For `OC[C@H]1NC[C@H](O)[C@@H](O)[C@@H]1O`, the inhibition [1] was 100%.
